In ChEMBL document CHEMBL1128512, “Keto/enol epoxy steroids as HIV-1 Tat inhibitors: structure-activity relationships and pharmacophore localization” (J Med Chem, 1995):

Legend:
[1] = Therapeutic index, measured by whole cell assay.; details: read-out: Therapeutic index
Summary of the method: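 Ratio of cytotoxicity IC50 to HIV replication IC50 in H9 cells; cut-off of 3 counts as positive. Toxicity: uninfected H9 at 2×10^4 cells/well, 3-5 compound concentrations in quadruplicate, 5 days at 37 °C, 5% CO2, media and compound renewed day 3, viable cells counted by trypan blue exclusion. Antiviral IC50 from HIV-1 IIIB p24 ELISA at day 5.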

[2] = test system: Human immunodeficiency virus 1; assay: Inhibition of HIV replication in H9 cells.; assay type: functional, organism-based; details: Human immunodeficiency virus 1, H9
Summary of the method: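 H9 cells (RPMI 1640 + 10% IFCS) infected with HIV-1 IIIB at three virus concentrations (0.5 log10 dilutions; most dilute ~5-10 infectious units/well), seeded 2×10^4 cells/well. 3-5 compound concentrations, 0.5% DMSO final, quadruplicate, 5 days at 37 °C, 5% CO2; media and compound renewed day 3. Day-5 supernatant p24 ELISA; IC50 for ≥2 viral doses, 3-5 assays, mean of n.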

SW480 [3] = assay: The compound was tested for inhibition of HIV-1 replication in SW480 cells using HIV tat assay; Not active at 37 mM; assay type: functional, cell-based, Homo sapiens
Summary of the method: (§1)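 SW480 colon carcinoma cells at 70-80% confluence, calcium phosphate co-transfected with HIV-1 LTR-CAT (pBennCAT) plus pSV2tat, total DNA adjusted with salmon sperm DNA. Compound (from DMSO stock diluted 100-fold in DMEM + 10% IFCS) added 5 h post-transfection, duplicate wells, 48 h at 37 °C. CAT activity read with [14C]chloramphenicol, 2 h. Selectivity check against SV40-promoter CAT. IC50 from logit dose-response curves, 3-5 experiments, 95% confidence limits.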

SW480 [4] = assay: The compound was tested for inhibition of HIV-1 replication in SW480 cells using HIV tat assay; Not active at 123 mM; assay type: functional, cell-based, Homo sapiens; summary of the method: as §1
SW480 [5] = assay: The compound was tested for inhibition of HIV-1 replication in SW480 cells using HIV tat assay; Not active at 100 mM; assay type: functional, cell-based, Homo sapiens; summary of the method: as §1
SW480 [6] = assay: The compound was tested for inhibition of HIV-1 replication in SW480 cells using HIV tat assay; Not active at 80 mM; assay type: functional, cell-based, Homo sapiens
SW480 [7] = assay: The compound was tested for inhibition of HIV-1 replication in SW480 cells using HIV tat assay; Not active at […]; assay type: functional, cell-based, Homo sapiens
SW480 [8] = assay: The compound was tested for inhibition of HIV-1 replication in SW480 cells using HIV tat assay; Not active; assay type: functional, cell-based, Homo sapiens
SW480 [9] = assay: The compound was tested for inhibition of HIV-1 replication in SW480 cells using HIV tat assay; Not active at 90 mM; assay type: functional, cell-based, Homo sapiens
SW480 [10] = assay: The compound was tested for inhibition of HIV-1 replication in SW480 cells using HIV tat assay; Not active at 32 mM; assay type: functional, cell-based, Homo sapiens; summary of the method: as §1

Compound | selectivity ratio [1] | IC50 [2] [nM] | also measured
C[C@@]12CCCC[C@@]1(O)[C@@H](Cl)C(=O)C(C(N)=O)C2 (some centres not stated) | 2 | 9300 | 
C[C@@]12CCCC[C@]13O[C@@H]3C(=O)C(C(N)=O)C2 (some centres not stated) | 4.1 | 6400 | 
COc1ccc(NC(=O)C2CC(C)(C)C3OC3C2=O)cc1 (configuration not stated) | 1.2 | 5200 | 
COc1ccc(NC(=O)C2CC(C)(C)C=CC2=O)cc1 (configuration not stated) |  |  | IC50 (SW480 [3]): Not Active
CC1(C)C=CC(=O)C(C(=O)Nc2ccccc2)C1 (configuration not stated) |  |  | IC50 (SW480 [4]): Not Active
C[C@@]12CCCCC1=CC(=O)C(C(=O)Nc1ccccc1)C2 (some centres not stated) |  |  | IC50 (SW480 [5]): Not Active
C[C@@]12CCCC[C@]13O[C@@H]3C(=O)C(C(=O)Nc1ccccc1)C2 (some centres not stated) | 3.8 | 2100 | 
C[C@@]12CCCC[C@]13O[C@@H]3C(=O)C(C#N)C2 (some centres not stated) | 3 | 11000 | 
CC1(C)CC(C(=O)Nc2c(Cl)cccc2Cl)C(=O)C2OC21 (configuration not stated) | 2.3 | 2700 | 
COc1ccc(NC(=O)C2C[C@]3(C)CCCC[C@]34O[C@@H]4C2=O)cc1 (some centres not stated) | 1.3 | 8500 | 
CC(=O)O[C@H]1CCC2C3CCC4=CC(=O)C(C(N)=O)C[C@]4(C)C3CC[C@@]21C (some centres not stated) |  |  | IC50 (SW480 [6]): Not Active
C[C@]12CCC3C(CC[C@@]45O[C@@H]4C(=O)C(S(C)(=O)=O)C[C@]35C)C1CC[C@@H]2O (some centres not stated) | 3.9 | 1400 | 
COC(=O)C1C[C@]2(C)[C@H]3CC[C@]4(C)[C@@H](O)CC[C@H]4[C@@H]3CC[C@]23O[C@@H]3C1=O (some centres not stated) | 4.5 | 2400 | 
C[C@]12CC[C@H]3[C@@H](CC[C@@]45O[C@@H]4C(=O)C(C(N)=O)C[C@]35C)[C@@H]1CC[C@@H]2O (some centres not stated) | 6.5 | 1200 | 
CC(=O)O[C@H]1CC[C@H]2[C@@H]3CCC4CC(=O)C(C(N)=O)C[C@]4(C)[C@H]3CC[C@]12C (some centres not stated) |  |  | IC50 (SW480 [6]): Not Active
C[C@]12CC[C@H]3[C@@H](CC[C@@]45O[C@@H]4C(=O)C(S(=O)(=O)c4ccccc4)C[C@]35C)[C@@H]1CC[C@@H]2O (some centres not stated) | 2.6 | 1600 | 
C[C@]12CC[C@H]3[C@@H](CC[C@]45O[C@H]4C(=O)CC[C@]35C)[C@@H]1CC[C@@H]2O |  |  | IC50 (SW480 [7]): Not Active

Compound | selectivity ratio [1] | IC50 [2] [nM] | also measured
COC(=O)C1C[C@]2(C)[C@H]3CC[C@]4(C)[C@@H](OC(C)=O)CC[C@H]4[C@@H]3CC[C@]23O[C@@H]3C1=O (some centres not stated) | 3.1 | 1400 | 
CC(=O)O[C@H]1CC[C@H]2[C@@H]3CC[C@@]45O[C@@H]4C(=O)C(C(N)=O)C[C@]5(C)[C@H]3CC[C@]12C (some centres not stated) | 1.6 | 2400 | 
CC(=O)O[C@H]1CC[C@H]2[C@@H]3CC[C@@]45O[C@@H]4[C@@H](O)[C@@H](C(N)=O)C[C@]5(C)[C@H]3CC[C@]12C |  |  | IC50 (SW480 [6]): Not Active
CC(=O)O[C@H]1CC[C@H]2[C@@H]3CC[C@@]45O[C@@H]4C(=O)C(S(C)(=O)=O)C[C@]5(C)[C@H]3CC[C@]12C (some centres not stated) | 4.3 | 300 | 
C[C@]12CC[C@H]3[C@@H](CC[C@@]45O[C@@H]4[C@H](O)[C@H](C(N)=O)C[C@]35C)[C@@H]1CC[C@@H]2O |  |  | IC50 (SW480 [8]): Not Active
C[C@]12CC[C@H]3[C@@H](CCC4CC(=O)C(C(N)=O)C[C@@]43C)[C@@H]1CC[C@@H]2O (some centres not stated) |  |  | IC50 (SW480 [9]): Not Active
CC(=O)O[C@H]1CC[C@H]2[C@@H]3CC[C@@]45O[C@@H]4[C@H](O)[C@H](C(N)=O)C[C@]5(C)[C@H]3CC[C@]12C |  |  | IC50 (SW480 [6]): Not Active
C[C@]12CCCC[C@@]13O[C@H]3C(=O)C(C(N)=O)C2 (some centres not stated) | 2.6 | 10300 | 
C[C@@]12CCCC[C@@]1(O)[C@@H](Cl)C(=O)C(C(=O)Nc1ccccc1)C2 (some centres not stated) | 1.9 | 3300 | 
CC1(C)C=CC(=O)C(C(=O)Nc2c(Cl)cccc2Cl)C1 (configuration not stated) |  |  | IC50 (SW480 [10]): Not Active
C[C@]12CC(C(N)=O)C(=O)C=C1CCC1C2CC[C@@]2(C)C1CC[C@@H]2O (some centres not stated) |  |  | IC50 (SW480 [9]): Not Active
CC1(C)CC(C(=O)Nc2ccccc2)C(=O)C2OC21 (configuration not stated) | 1.4 | 4300 | 
COc1ccc(NC(=O)C2C[C@]3(C)CCCC[C@@]3(O)[C@@H](Cl)C2=O)cc1 (some centres not stated) | 4.2 | 3300 | 
C[C@]12CCCC[C@@]13O[C@H]3C(=O)C(C#N)C2 (some centres not stated) | 3.8 | 25900 | 
COc1ccc(NC(=O)C2C[C@]3(C)CCCCC3CC2=O)cc1 (some centres not stated) |  |  | IC50 (SW480 [5]): Not Active
O=C1CN=C(c2ccc[nH]2)c2cc(Cl)ccc2N1 |  | 600 | 
